Only a selection was taken, and hits are over-represented in it overall.
XBP1 UPR activ = adaptive UPR (XBP1) activation. CHO-XBP1 luciferase reporter, IRE1-XBP1 UPR activation, luminescence; percent of tunicamycin response, DMSO as zero. activation, % at 20 µM. actives 0.33% (n = 330,000);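 active = versus positive control, 20 µM dose yields 30% or more activation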
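Assay system: CHO-XBP1 luciferase reporter cells; Schedule: 6 h treatment, 37 °C; Detection: glow luminescence from Steady-Glo reagent; Benchmarks: high control tunicamycin 10 µg/mL final, low control DMSO vehicle only.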
Lmaj promast = inhibitors of Leishmania major promastigote growth; Leishmania major promastigotes, resazurin fluorescence viability; inhibition, % at 10 µM; actives 9% (n = 200,000); AID 1063; in the data active = inhibition above about 50%;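 note: promastigotes grown with compound for 44 hours at 28 °C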
Dynein cargo inh = dynein cargo transport inhibition; actives 0.47% (n = 220,000); z-score, hits read low; 3617.4 mouse cells, GR-EGFP nuclear translocation imaging; test concentration mostly 20 µM; stimulated with dexamethasone, 1 µM; active compounds read low;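 active = plate z-score of nuclear minus cytoplasmic receptor signal below a set negative limit, without overly bright fluorescence or cell loss, cut at about -3.5 in these data, passing the limit was not always enough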;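 note: z-score of nuclear minus cytoplasmic ring GR-EGFP intensity difference per well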
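Buffer or medium: Induction medium lacking tetracycline, stripped serum | Also added: Dexamethasone agonist, 1.0 µM final, for 30 min | Timing: 48 h induction, 1 h compound, 30 min dex at 37 °C | Detection: Formaldehyde fixation, Hoechst nuclear stain, 10x automated fluorescence imaging | Measure: Nuclear versus cytoplasmic GR-EGFP signal, averaged per well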
CHOP inhibitor = inhibitors of CHOP induction in ER stress response; CHO-K1 CHOP-promoter luciferase, tunicamycin-induced, 15-18 h; AID 2732; actives 3.8% (n = 220,000); inhibition, % at 10 µM;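 active = compounds that reduced the stress-induced luciferase reporter signal by more than about 70% of percent inhibition, limit read from the data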
T cruzi inh = T. cruzi replication inhibition; T. cruzi beta-gal in NIH3T3, luminescence, 90 h; AID 1885; inhibition, % (test concentration not listed); actives 1.4% (n = 300,000);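 active = mean inhibition across valid replicates above about 55%, limit read from the data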;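 note: signal also drops with host cell toxicity which is not excluded here; higher percent means less beta-gal luminescence so fewer parasites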
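System: Mouse NIH/3T3 fibroblasts infected with β-gal-expressing T. cruzi Tulahuen C4 | Quantity: NIH/3T3 cells, 5,000 per well | Reagent: 5000 reporter trypomastigotes per well | Dosing: Compound pinned at 50 nL/well, DMSO | Schedule: 3 h host attachment, then at least 90 h co-culture | Detection: GalScreen luminescence, 60 min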
UPR CHOP act = activators of apoptotic arm of unfolded protein response (CHOP) | actives 0.34% (n = 330,000) | CHO-CHOP luciferase reporter, UPR activation, luminescence; percent of tunicamycin response over DMSO baseline | activation, % at 10 µM | AID 449763;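 active = at 10 µM dose, activation of 40% or more, normalized to positive control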
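System: CHO-CHOP luciferase reporter cell line; amount: 500 cells/well; buffer or medium: F12 medium containing 10% fetal bovine serum; incubation: 6 h compound exposure at 37 °C after overnight seeding; measured by: luciferase luminescence after 10 min with Steady-Glo reagent; evaluation: % reporter activation, DMSO baseline versus tunicamycin full activation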
Hits are given with their value; i = inactive; ? = inconclusive; nt = no result given.

SMILES	XBP1 UPR activ	Lmaj promast	Dynein cargo inh	CHOP inhibitor	T cruzi inh	UPR CHOP act
O=C(CN1CCN(Cc2ccccc2Cl)CC1)N/N=C/c1cccs1	i	nt	i	i	i	i
COc1ccc(-c2csc(NC(=O)CS(=O)(=O)c3ccc(F)cc3)n2)cc1OC	i	nt	nt	nt	i	i
CCCN(C(=O)c1nc2nc(C)cc(C)n2n1)c1c(N)n(Cc2ccccc2)c(=O)[nH]c1=O	i	nt	nt	nt	nt	i
CS(=O)(=O)N(Cc1ccc(C(=O)NCCSc2ccccn2)cc1)c1ccccc1	i	i	i	i	i	i
O=c1oc2cc(Oc3ccc(C(F)(F)F)cc3[N+](=O)[O-])ccc2c2c1CCC2	i	i	i	i	i	i
Cc1cccc(NC(=S)N(C)C)c1C	i	nt	i	i	i	i
COc1ccc(/C=N/NC(N)=S)cc1OC(=O)c1cccc2ccccc12	i	99	i	i	?	i
CCOc1ccc(N=C(C)C2=C(O)c3ccccc3C2=O)cc1	i	nt	i	i	nt	i
COc1ccc2cc3cc(C(=O)NCCCN4CCOCC4)oc3nc2c1	i	97.5	i	i	57.6	i
O=C1C2CC=CCC2C(=O)N1Nc1ccccc1 (configuration not stated)	i	i	i	i	i	i
Clc1nccnc1N/N=C/c1ccc(Br)cc1	i	nt	nt	nt	i	i
CCC(=O)c1ccc(N2CCN(C(=O)c3ccc(Br)cc3)CC2)c(F)c1	i	i	i	85	i	i
CCNC(=O)CCCOc1ccc(Cl)cc1Cl	i	i	i	i	i	i
CCOC(=O)c1c(C)[nH]c(C2=NNC(=NC3CC3)SC2)c1C	i	i	i	i	i	i
Nc1nc(CCl)nc(N(c2ccccc2)c2ccccc2)n1	i	nt	i	i	i	i
O=C(CCC(=O)N1CCOc2ccccc21)NCc1cccnc1	i	nt	nt	nt	i	i
C/C(=C/CCC(C)(O)C1CC[C@@]2(C)[C@@H]3CC=C4[C@@H](CC[C@H](O[C@H]5O[C@@H](CO)[C@H](O)[C@@H](O)[C@@H]5O)C4(C)C)[C@]3(C)C(=O)C[C@]12C)CO[C@@H]1O[C@H](CO)[C@@H](O)[C@H](O)[C@H]1O (some centres not stated)	i	nt	nt	nt	nt	i
CC(C)CNC(=O)c1oc2ccccc2c1COc1ccccc1	i	i	i	i	i	i
O=S(=O)(c1ccc(Cl)c(Cl)c1)c1snnc1-c1ccccc1	nt	100	-4	i	i	nt
COc1ccc2cc(/C(C)=N/NC(=S)Nc3cc(S(=O)(=O)N4CCOCC4)ccc3N3CCOCC3)ccc2c1	i	75.0	i	i	68.9	i
CCN(CC)C(=O)c1ccc(S(=O)(=O)N2CCC(c3nc4ccccc4s3)CC2)cc1	i	i	i	74	i	i
O=C(CSc1nc2ccccc2o1)N1N=C(c2cccs2)CC1c1ccc(F)cc1 (configuration not stated)	i	97	i	i	i	i
COc1ccc(/C=C(/C(=O)c2ccc(Cl)cc2Cl)n2cncn2)cc1	i	i	i	i	62.2	i
OCC1CCCN(C2CCN(Cc3nc(Cc4cccc(C(F)(F)F)c4)no3)CC2)C1 (configuration not stated)	i	88.8	i	i	i	i
Cc1onc(-c2ccccc2Cl)c1C(=O)Nc1ccc(CN2CCCC2)cc1	i	99	i	i	i	i
SMILES	XBP1 UPR activ	Lmaj promast	Dynein cargo inh	CHOP inhibitor	T cruzi inh	UPR CHOP act
C=CCNc1nc(N)c(C(=O)c2ccc3c(c2)OCO3)s1	i	50	i	i	nt	i
COc1cccc(/C=N/Nc2ncnc3scc(-c4ccccc4)c23)c1O	i	100	i	75	i	i
CCCCCc1ccc(OCCCC[n+]2ccc(C)cc2)c(CCCCC)c1	i	100	i	75	nt	i
O=C(CSc1nnc(CNC(=O)c2cccs2)o1)Nc1ccccc1C(F)(F)F	i	nt	nt	nt	i	i
CCOC(=O)C1CC(c2ccc(Cl)cc2)=NNC1=O (configuration not stated)	i	i	i	i	i	i
COc1ccc2oc(=O)c(-c3csc(Nc4cccc(O)c4)n3)cc2c1	i	99	i	i	i	i
CCOc1ccc(CCNC(=O)Cn2cccc2C(=O)c2ccccc2C)cc1OCC	i	61	i	75	i	i
CN(C(=O)CN1C(=O)NC(c2ccccc2)(c2ccccc2)C1=O)C1CCS(=O)(=O)C1 (configuration not stated)	i	nt	nt	nt	nt	i
